Measurements pooled from the literature.
Lines come from different studies, so protocols differ.

SMILES | host | matrix | route | dose | notes | Cmax
O=c1cc(-c2ccc(O)c(O)c2)oc2cc(O)cc(O)c12 | male Sprague-Dawley rat | plasma | oral | 30 mg/kg |  | 40.1 ng/mL
O=C1c2ccncc2C(=O)c2c1[nH]c1ccccc21 | rat | plasma | intravenous | 1 mg/kg | single dose | 3.25 µM
C[C@H]1[C@@H](O)O[C@@H]2O[C@@]3(C)CC[C@H]4[C@H](C)CC[C@@H]1[C@@]24OO3 | Sprague-Dawley rat | plasma | oral | 10 mg/kg |  | 227 ng/mL
N#C[C@@]12C[C@@H]1[C@@H](n1cnc3c(N[C@@H](C4CCC4)C4CC4)nc(I)nc31)[C@H](O)[C@@H]2O | male Wistar rat | plasma | oral | 1 mg/kg |  | 6.73 ng/mL
O=C(C=Cc1ccccc1)Nc1cc(-c2ccnc(N3CCC(O)CC3)c2)ccn1 | female Sprague-Dawley rat | plasma | intravenous | 5 mg/kg |  | 324 ng/mL
CC1(CN)CCN(c2cnc3c(Sc4ccncc4Cl)n[nH]c3n2)CC1 | male Sprague-Dawley rat | plasma | oral | 10 mg/kg |  | 142 ng/mL
O=C1CC[C@H](N2Cc3cc(N4CCN(CC5CCN(c6ccc([C@@H]7c8ccc(O)cc8CC[C@@H]7c7ccccc7)cc6)CC5)CC4)ccc3C2=O)C(=O)N1 | male Sprague-Dawley rat | plasma | oral | 20 mg/kg | fed | 1040 ng/mL
Cc1c(C(=O)O)ccc2c3n(nc12)[C@@H]1[C@H](C3)N(CC2CC2)[C@@]2(C(=O)Nc3cc(Cl)ccc32)[C@H]1c1cccc(Cl)c1F | male rat | plasma | oral | 2 mg/kg |  | 5.7 µM
COc1ccc2cc3n(c(=O)c2c1OC)CCc1cc2c(cc1-3)OCO2 | male Sprague-Dawley rat | blood | oral | 50 mg/kg |  | 233 ng/mL
Nc1ccc(/C=C/C(=O)NCc2cc3cc(-c4ccc(C(=O)N5CCC(F)(F)CC5)cc4)cc(-c4ccc(F)cc4)c3o2)cn1 | rat | plasma | oral | 3 mg/kg |  | 5990 ng/mL
CC(=Nc1ccc(N=Cc2cnccn2)cc1)N(C)C | male Sprague-Dawley rat | plasma | oral | 200 mg/kg |  | 397 ng/mL
